The record followed here is ChEMBL document CHEMBL3352174, “Identification of a New RXRα Antagonist Targeting the Coregulator-Binding Site” (ACS Med Chem Lett, 2014).

In test [1] the target is T1, Retinoic acid receptor RXR-alpha (Homo sapiens) (UniProt P19793).
T1 sequence (whole entry): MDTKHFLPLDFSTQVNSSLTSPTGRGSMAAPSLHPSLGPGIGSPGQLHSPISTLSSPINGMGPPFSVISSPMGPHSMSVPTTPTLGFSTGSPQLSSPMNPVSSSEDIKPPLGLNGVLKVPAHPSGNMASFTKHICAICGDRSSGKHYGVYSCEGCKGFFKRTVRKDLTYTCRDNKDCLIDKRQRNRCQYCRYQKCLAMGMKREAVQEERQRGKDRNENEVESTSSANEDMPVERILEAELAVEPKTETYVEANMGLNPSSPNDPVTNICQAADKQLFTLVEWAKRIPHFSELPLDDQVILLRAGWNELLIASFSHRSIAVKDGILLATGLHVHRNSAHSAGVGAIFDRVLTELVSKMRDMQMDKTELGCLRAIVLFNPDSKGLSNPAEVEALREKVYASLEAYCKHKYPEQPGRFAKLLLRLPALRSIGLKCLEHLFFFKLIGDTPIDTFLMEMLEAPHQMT
The experiment in a line: Antagonist activity against RXRalpha in TNFalpha-stimulated human PC3 cells assessed as inhibition of AKT phosphorylation at 5 and 10 uM pre-treated for 24 hrs before TNFalpha addition by Western blotting method. Conditions: PC-3. The test is classed as cell-based.

The target of test [2] is T2, Oxysterols receptor LXR-alpha (Homo sapiens) (UniProt Q13133).
T2 sequence (whole entry): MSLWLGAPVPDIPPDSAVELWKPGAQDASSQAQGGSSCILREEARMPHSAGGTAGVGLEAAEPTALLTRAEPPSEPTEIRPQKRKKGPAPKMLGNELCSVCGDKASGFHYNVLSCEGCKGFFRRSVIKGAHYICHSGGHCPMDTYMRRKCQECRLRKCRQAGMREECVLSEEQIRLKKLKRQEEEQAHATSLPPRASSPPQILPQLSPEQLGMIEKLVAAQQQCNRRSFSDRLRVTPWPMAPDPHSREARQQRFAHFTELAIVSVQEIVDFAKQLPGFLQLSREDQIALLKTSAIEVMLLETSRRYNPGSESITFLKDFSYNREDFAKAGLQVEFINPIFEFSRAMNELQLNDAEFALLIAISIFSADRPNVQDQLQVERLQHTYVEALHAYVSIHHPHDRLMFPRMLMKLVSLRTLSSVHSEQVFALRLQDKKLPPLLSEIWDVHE
In words: Antagonist activity against LXRalpha ligand binding domain (unknown origin) expressed in human MCF7 cells assessed as inhibition of T09-induced receptor transactivation at 10 uM after 18 hrs by luciferase reporter gene based mammalian one-hybrid assay. The test is classed as cell-based. On the technique in general: Reporter assays use an easily measured gene product as a stand-in for the process of interest.

Test [3] concerns T3, Retinoic acid receptor RXR-alpha (Homo sapiens), P19793 [A272W].
T3 sequence (whole entry): T1 sequence (whole entry) with A272W
The experiment in a line: Antagonist activity against RXRalpha A272W/F313A mutant (unknown origin) expressed in human HEK293T cells assessed as inhibition of constitutive receptor transactivation at 1 to 10 uM after 18 hrs by luciferase reporter gene based mammalian one-hybrid assay. Conditions: HEK-293T.

Test [4] addresses T4, Retinoic acid receptor RXR-alpha (Homo sapiens, UniProt P19793).
T4 sequence (P19793 whole entry): T1 sequence (whole entry)
The experiment in a line: Antagonist activity against Myc-tagged RXRalpha ligand binding domain (unknown origin) expressed in human HEK293T cells assessed as inhibition of 9-cis-RA-induced receptor transactivation after 18 hrs by luciferase reporter gene based mammalian one-hybrid assay. The test is classed as cell-based, HEK-293T. A digest of the protocol: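 HEK293T cells co-transfected with pG5-Luc and pBind-RXRα-LBD. […] Luciferase reporter activity measured. Mean ± SD.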

Test [5] has as its target T1, Retinoic acid receptor RXR-alpha (Homo sapiens). The experiment in a line: Antagonist activity against RXRalpha in human pancreatic cancer cells assessed as inhibition of AKT phosphorylation at 5 and 10 uM after 24 hrs by Western blotting method. The test is classed as cell-based. Conditions: Cancer cell lines. (A western blot detects proteins with antibodies after separation by electrophoresis.)

The target of test [6] is T5, Glucocorticoid receptor (Homo sapiens) (UniProt P04150).
T5 sequence (whole entry): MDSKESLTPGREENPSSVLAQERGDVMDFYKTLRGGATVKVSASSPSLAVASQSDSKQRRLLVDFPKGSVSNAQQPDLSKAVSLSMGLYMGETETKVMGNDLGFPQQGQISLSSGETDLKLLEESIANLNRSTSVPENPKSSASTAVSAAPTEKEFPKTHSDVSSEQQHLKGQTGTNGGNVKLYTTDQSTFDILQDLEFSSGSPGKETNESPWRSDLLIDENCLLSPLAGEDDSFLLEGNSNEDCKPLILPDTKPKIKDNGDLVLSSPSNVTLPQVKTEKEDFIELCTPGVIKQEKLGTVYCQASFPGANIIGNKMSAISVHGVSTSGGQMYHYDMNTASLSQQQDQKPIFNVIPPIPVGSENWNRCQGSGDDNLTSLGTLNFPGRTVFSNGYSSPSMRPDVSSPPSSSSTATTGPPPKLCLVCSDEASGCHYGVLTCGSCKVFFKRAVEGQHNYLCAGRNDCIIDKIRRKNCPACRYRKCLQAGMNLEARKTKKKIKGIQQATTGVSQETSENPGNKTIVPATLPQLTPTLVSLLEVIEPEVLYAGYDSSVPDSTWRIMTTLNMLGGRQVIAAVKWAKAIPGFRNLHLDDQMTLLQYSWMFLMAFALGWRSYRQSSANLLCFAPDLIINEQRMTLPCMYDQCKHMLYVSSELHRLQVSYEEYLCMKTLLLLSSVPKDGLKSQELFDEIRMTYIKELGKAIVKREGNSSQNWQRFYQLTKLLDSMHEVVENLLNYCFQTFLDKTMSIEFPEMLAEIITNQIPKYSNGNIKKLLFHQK
In words: Antagonist activity against GRalpha ligand binding domain (unknown origin) expressed in human MCF7 cells assessed as inhibition of dexamethasone-induced receptor transactivation at 10 uM after 18 hrs by luciferase reporter gene based mammalian one-hybrid assay. The test is classed as cell-based.

In a further test the test system is HepG2. The experiment in a line: Induction of apoptosis in TNFalpha-stimulated human HepG2 cells assessed as PARP cleavage at 5 and 10 uM pre-treated for 24 hrs before TNFalpha addition by immunoblotting method. The class given is functional, cell-based. A digest of the protocol:
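A549 or HepG2 cells were treated with compound for 24 h, with or without subsequent TNFα (20 ng/mL) for 30 min. Lysates were immunoblotted for PARP cleavage as the apoptosis marker. One of three to five similar experiments shown.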

Numbering of substitutions follows the chain as printed. Calls of active or inactive are those of the source. The calls are words filed in the database; no cut-off is given here.

On to `Cc1cc(=O)oc2c(/C=N/NC(=O)CSc3nc4ccccc4s3)c(O)ccc12`, for which the inhibition result in test [1], in test [2] and in test [5] was “Active” throughout. Moreover, the inhibition result in test [3] is “Dose-dependent effect”. Besides, in test [4], the half-inhibitory concentration (IC50) (usually the concentration at which inhibition is half-maximal) stood at 2450 nM. Besides, the inhibition entry in test [6] was “inactive”. Moreover, the outcome in the test on HepG2 was Active.
